Experimental data as given in ChEMBL document CHEMBL4602718, “Mechanism of Action of an EPAC1-Selective Competitive Partial Agonist” (J Med Chem, 2020).
The source made the active and inactive calls. The rule behind the calls is not given here.

Tests used:
[1] = molecular target: T1, Rap guanine nucleotide exchange factor 3 (Homo sapiens) (UniProt O95398); assay: Binding affinity to GST-tagged human EPAC1 CNBD (149 to 318 residues)expressed in Escherichia coli BL21 (DE3) assessed as induction Intermolecular NOEs peaks in PBC and BBR residues by 15N-NOESY-HSQC NMR spectroscopy
T1 sequence (whole entry): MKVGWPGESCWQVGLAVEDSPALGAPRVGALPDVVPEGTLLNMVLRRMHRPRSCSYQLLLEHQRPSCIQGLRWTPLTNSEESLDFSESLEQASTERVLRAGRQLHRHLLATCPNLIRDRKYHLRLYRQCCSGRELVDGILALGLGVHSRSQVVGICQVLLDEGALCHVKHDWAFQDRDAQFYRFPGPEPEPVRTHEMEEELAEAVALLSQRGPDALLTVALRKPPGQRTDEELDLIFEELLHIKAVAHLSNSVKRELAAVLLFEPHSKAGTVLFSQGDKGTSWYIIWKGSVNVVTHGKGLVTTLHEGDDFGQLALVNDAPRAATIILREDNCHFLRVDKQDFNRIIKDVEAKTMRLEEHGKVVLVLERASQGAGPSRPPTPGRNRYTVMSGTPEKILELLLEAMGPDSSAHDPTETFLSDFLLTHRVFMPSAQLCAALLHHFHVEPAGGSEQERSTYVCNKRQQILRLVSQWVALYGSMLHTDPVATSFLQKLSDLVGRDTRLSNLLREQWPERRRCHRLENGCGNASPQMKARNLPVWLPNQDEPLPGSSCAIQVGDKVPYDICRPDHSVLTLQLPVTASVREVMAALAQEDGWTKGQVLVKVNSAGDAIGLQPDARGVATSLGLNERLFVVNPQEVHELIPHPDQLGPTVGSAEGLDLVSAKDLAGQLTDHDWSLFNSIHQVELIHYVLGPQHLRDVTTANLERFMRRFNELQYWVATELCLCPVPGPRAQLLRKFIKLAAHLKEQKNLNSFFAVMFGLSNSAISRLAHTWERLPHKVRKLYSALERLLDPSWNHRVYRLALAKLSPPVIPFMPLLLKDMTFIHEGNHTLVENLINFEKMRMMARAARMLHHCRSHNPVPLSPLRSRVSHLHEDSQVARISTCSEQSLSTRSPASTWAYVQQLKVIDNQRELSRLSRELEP

[2] = molecular target: T1, Rap guanine nucleotide exchange factor 3 (Homo sapiens); assay: Binding affinity to GST-tagged human EPAC1 CNBD (149 to 318 residues)expressed in Escherichia coli BL21 (DE3) assessed as induction of conformational changes in compound by NOESY NMR spectroscopy
[3] = molecular target: T1, Rap guanine nucleotide exchange factor 3 (Homo sapiens); assay: Binding affinity to GST-tagged human EPAC1 CNBD (149 to 318 residues)expressed in Escherichia coli BL21 (DE3) assessed as binding to R279 Guanidinium residue by guanidinium HSQC NMR spectroscopy
In short: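 Human EPAC1 residues 149–318, wild type and R279A mutant, expressed GST-tagged in E. coli BL21(DE3) in 15N or 15N/13C M9 medium. GST tag removed by thrombin; protein purified by glutathione and anion-exchange steps. Guanidinium HSQC spectra of apo or ligand-saturated protein recorded at 700 MHz and 306 K in 50 mM Tris, 50 mM NaCl, 1 mM DTT, pH 7.6. Ligand came from a DMSO-d6 stock, with matching DMSO-d6 added to apo and cAMP-bound controls.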

[4] = molecular target: T1, Rap guanine nucleotide exchange factor 3 (Homo sapiens); assay: Binding affinity to GST-tagged human EPAC1 CNBD (149 to 318 residues)expressed in Escherichia coli BL21 (DE3) assessed as compound binding to phosphate binding cassette region incubated for 30 mins by CHESPA method
[5] = molecular target: T1, Rap guanine nucleotide exchange factor 3 (Homo sapiens); assay: Binding affinity to GST-tagged human EPAC1 CNBD (149 to 318 residues)expressed in Escherichia coli BL21 (DE3) assessed as compound binding to cAMP-binding sites incubated for 30 mins by CHESPA method
[6] = molecular target: T1, Rap guanine nucleotide exchange factor 3 (Homo sapiens); assay: Binding affinity to GST-tagged human EPAC1 CNBD (149 to 318 residues)expressed in Escherichia coli BL21 (DE3) by STD and guanidinium HSQC NMR analysis
[7] = molecular target: T1, Rap guanine nucleotide exchange factor 3 (Homo sapiens); assay: Binding affinity to GST-tagged human EPAC1 CNBD (149 to 318 residues)expressed in Escherichia coli BL21 (DE3) assessed as induction of perturbation of allosteric network sites by CHESCA method
[8] = molecular target: Rap guanine nucleotide exchange factor 3 (Homo sapiens, UniProt O95398, L273W); assay: Binding affinity to GST-tagged human EPAC1 L273W mutant expressed in Escherichia coli BL21 (DE3) incubated for 30 mins by 8-NBD-cAMP based competitive fluorescence assay
Sequence of Rap guanine nucleotide exchange factor 3 (Homo sapiens, UniProt O95398, L273W) (O95398 whole entry L273W): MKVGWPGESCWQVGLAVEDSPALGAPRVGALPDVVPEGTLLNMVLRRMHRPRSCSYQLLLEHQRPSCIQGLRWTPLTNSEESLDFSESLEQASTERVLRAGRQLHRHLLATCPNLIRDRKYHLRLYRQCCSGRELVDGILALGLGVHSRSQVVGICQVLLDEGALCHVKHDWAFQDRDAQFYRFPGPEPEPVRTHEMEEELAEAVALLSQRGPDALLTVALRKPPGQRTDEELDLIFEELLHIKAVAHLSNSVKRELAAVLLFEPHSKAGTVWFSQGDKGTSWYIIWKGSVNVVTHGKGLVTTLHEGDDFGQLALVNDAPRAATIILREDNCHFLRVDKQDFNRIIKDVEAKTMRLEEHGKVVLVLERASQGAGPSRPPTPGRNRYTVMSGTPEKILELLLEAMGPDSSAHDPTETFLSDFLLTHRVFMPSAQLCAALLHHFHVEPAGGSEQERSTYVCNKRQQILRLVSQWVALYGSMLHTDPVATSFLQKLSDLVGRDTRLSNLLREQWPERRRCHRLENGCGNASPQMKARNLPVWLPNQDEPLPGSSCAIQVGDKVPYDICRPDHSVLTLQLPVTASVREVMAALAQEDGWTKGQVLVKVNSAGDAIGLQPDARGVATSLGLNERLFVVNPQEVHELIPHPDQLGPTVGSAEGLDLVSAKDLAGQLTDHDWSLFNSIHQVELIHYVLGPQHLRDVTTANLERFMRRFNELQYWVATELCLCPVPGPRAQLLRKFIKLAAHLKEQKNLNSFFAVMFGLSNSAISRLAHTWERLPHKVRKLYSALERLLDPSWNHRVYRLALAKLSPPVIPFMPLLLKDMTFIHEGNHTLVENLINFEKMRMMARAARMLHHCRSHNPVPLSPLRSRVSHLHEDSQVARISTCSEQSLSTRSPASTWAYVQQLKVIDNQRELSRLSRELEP
In short: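 Competitive displacement of 8-NBD-cAMP from the L273W mutant of the 149–318 construct, titrating ligand in Tris pH 7.6 buffer. […] Percent bound 8-NBD-cAMP was plotted against total ligand and fitted to a competitive-binding cubic solution to give Kd.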

[9] = molecular target: T2, Rap guanine nucleotide exchange factor 3 (Homo sapiens, UniProt O95398); assay: Binding affinity to GST-tagged human EPAC1 CNBD (149 to 318 residues) expressed in Escherichia coli BL21 (DE3) incubated for 30 mins by 8-NBD-cAMP based competitive fluorescence assay
T2 sequence (O95398 whole entry): T1 sequence (whole entry)

[10] = molecular target: T1, Rap guanine nucleotide exchange factor 3 (Homo sapiens); assay: Binding affinity to GST-tagged human EPAC1 CNBD (149 to 318 residues) expressed in Escherichia coli BL21 (DE3) incubated for 30 mins by 1H,15N-HSQC NMR spectroscopy
[11] = molecular target: T1, Rap guanine nucleotide exchange factor 3 (Homo sapiens); assay: Binding affinity to GST-tagged human EPAC1 CNBD (149 to 318 residues)expressed in Escherichia coli BL21 (DE3) assessed as compound binding to base binding region incubated for 30 mins by CHESPA method

SMILES: Cc1ccc(S(=O)(=O)NC(=O)COc2ccc3ccccc3c2)c(C)c1
- Activity [1]: Active
- Activity [2]: Active
- Activity [3]: Active
- Activity [4]: Active
- Activity [5]: Active
- Activity [6]: Active
- Activity [7]: Active
- Kd [8]: 4.9 µM
- Kd [9]: 6.6 µM
- Activity [10]: Active
- Activity [11]: Active

SMILES: Nc1ncnc2c1ncn2[C@@H]1O[C@@H]2CO[P@@](O)(=S)O[C@H]2[C@H]1O
- Activity [3]: Active

SMILES: COc1ccc(S(=O)(=O)NC(=O)COc2ccc3ccccc3c2)cc1OC
- Activity [1]: Active

SMILES: COc1ccc(S(=O)(=O)NC(=O)COc2ccc3ccccc3c2)c(OC)c1
- Activity [1]: Active

SMILES: COc1ccc(OC)c(S(=O)(=O)NC(=O)COc2ccc3ccccc3c2)c1
- Activity [1]: Active
